Experimental data from ChEMBL document CHEMBL1667760, “Synthesis and biological evaluation of 3,5-diaryl isoxazoline/isoxazole linked 2,3-dihydroquinazolinone hybrids as anticancer agents” (2011).
Calls of active or inactive are those of the source. No cut-off for these calls is given here.

Assays:
[1] = tested on: SR; experiment: Cytotoxicity against human SR cells after 48 hrs by sulforhodamine B assay; format: functional
Outline: (§1)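 NCI 60-cell-line panel screen of human tumor lines: a one-dose pre-test, then the main test over a 5-log range (10^-4–10^-8 M). GI50, TGI and LC50 are reported as log molar concentrations for 50% net growth inhibition, total growth inhibition and 50% net cell death. Mean graph midpoints are also calculated.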

[2] = tested on: NCI-H226; experiment: Cytotoxicity against human NCI-H226 cells after 48 hrs by sulforhodamine B assay; format: functional; conditions: NCI-H226, 48 h
Outline: (§2)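 Run by the NCI 60-cell-line screen. A one-dose pre-test was done first, followed by the main test over a 5-log dose range (10^-4 to 10^-8 M). Results are reported as log molar GI50 (50% net growth inhibition), TGI (total growth inhibition) and LC50 (50% net cell death), with mean-graph midpoints across all lines.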

[3] = tested on: HCT-15; experiment: Cytotoxicity against human HCT15 cells after 48 hrs by sulforhodamine B assay; format: functional; conditions: HCT-15, 48 h; outline: as §2
[4] = tested on: SF-268; experiment: Cytotoxicity against human SF268 cells after 48 hrs by sulforhodamine B assay; format: functional; conditions: SF-268, 48 h; outline: as §2
[5] = tested on: SF-539; experiment: Cytotoxicity against human SF539 cells after 48 hrs by sulforhodamine B assay; format: functional; conditions: SF-539, 48 h; outline: as §2
[6] = tested on: SNB-19; experiment: Cytotoxicity against human SNB19 cells after 48 hrs by sulforhodamine B assay; format: functional; conditions: SNB-19, 48 h; outline: as §1
[7] = tested on: SNB-75; experiment: Cytotoxicity against human SNB75 cells after 48 hrs by sulforhodamine B assay; format: functional; conditions: SNB-75, 48 h; outline: as §1
[8] = tested on: M14; experiment: Cytotoxicity against human M14 cells after 48 hrs by sulforhodamine B assay; format: functional; conditions: M14, 48 h; outline: as §2
[9] = tested on: A498; experiment: Cytotoxicity against human A498 cells after 48 hrs by sulforhodamine B assay; format: functional; conditions: A498, 48 h; outline: as §2
[10] = tested on: SN12C; experiment: Cytotoxicity against human SN12C cells after 48 hrs by sulforhodamine B assay; format: functional; outline: as §1
[11] = tested on: UO-31; experiment: Cytotoxicity against human UO31 cells after 48 hrs by sulforhodamine B assay; format: functional; conditions: UO-31, 48 h; outline: as §1
[12] = tested on: MCF7; experiment: Cytotoxicity against human MCF7 cells after 48 hrs by sulforhodamine B assay; format: functional; conditions: MCF7, 48 h
Outline: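 Cells were grown in RPMI 1640 with 10% FBS and 2 mM L-glutamine, plated at densities set by doubling time, and pre-incubated 24 h at 37 °C, 5% CO2. Drugs were tested at 0.1, 1, 10 and 100 µM in triplicate wells for 48 h continuous exposure. Cells were fixed with 10% TCA (final) and stained with 0.4% SRB. A540 was read against a 690 nm reference, and percent growth was calculated relative to control. Experiments were repeated three times.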

[13] = tested on: MDA-MB-435; experiment: Cytotoxicity against human MDA-MB-435 cells after 48 hrs by sulforhodamine B assay; format: functional; conditions: MDA-MB-435, 48 h; outline: as §2
[14] = tested on: MCF7; experiment: Cell cycle arrest in human MCF7 cells assessed as accumulation at S phase at 5 uM after 24 hrs using propidium iodide staining by flow cytometry relative to control; format: functional
Outline: (§3)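 MCF-7 cells were seeded at 5×10^5 per 60 mm dish and grown 24 h. They were then exposed to 5 uM compound for a further 24 h, with untreated control cells alongside. Cells were trypsinised, fixed in ice-cold 70% ethanol (4 °C, 30 min), treated with 1 mg/ml RNase A (37 °C, 30 min) and stained with propidium iodide/citrate/Triton solution. DNA content was read by flow cytometry on 20,000 events.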

[15] = tested on: MCF7; experiment: Cell cycle arrest in human MCF7 cells assessed as accumulation at G2/M phase at 5 uM after 24 hrs using propidium iodide staining by flow cytometry relative to control; format: functional; outline: as §3
[16] = tested on: MCF7; experiment: Induction of apoptosis in human MCF7 cells assessed as nuclear fragmentation at 5 uM after 48 hrs by DAPI staining; format: functional, cell-based
Outline: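 MCF-7 cells grown on glass coverslips and incubated 48 h with or without compound. Fixed in 3% paraformaldehyde/0.02% glutaraldehyde in PBS, stained with DAPI, and nuclear morphology examined by fluorescence microscopy.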

[17] = tested on: MCF7; experiment: Induction of apoptosis in human MCF7 cells assessed as increase of cleaved PARP level at 5 uM after 24 hrs by Western blotting; format: functional, cell-based
Outline: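 MCF-7 cells, kept in DMEM with 10% fetal calf serum at 37 °C under 5% CO2, treated 24 h. Lysis in ice-cold RIPA with protease inhibitors; Bradford quantitation; 30 µg protein per lane on 12% SDS-PAGE, then PVDF. Primary antibodies (1:500) at 4 °C overnight; HRP secondary (1:2000); chemiluminescence detection; β-actin loading control.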

[18] = tested on: MCF7; experiment: Cytotoxicity against human MCF7 cells at 5 uM after 24 hrs by MTT assay
[19] = read-out: pLC50 (the source's name) (converted)

COc1cc(C2NC(=O)c3ccccc3N2)ccc1OCCCCCOc1c(OC)cc(C2=NOC(c3cc(OC)c(OC)c(OC)c3)C2)cc1OC (centres undefined)
GI50 [1]: 0.955 µM | CC50 [1, 19]: > 100 µM | TGI ([1]; read-out: pTGI): > 100 µM | GI50 [2]: 3.39 µM | CC50 [2, 19]: > 100 µM | TGI ([2]; read-out: pTGI): > 100 µM | GI50 [3]: 0.708 µM | CC50 [3, 19]: > 100 µM | TGI ([3]; read-out: pTGI): > 100 µM | GI50 [4]: 21.4 µM | CC50 [4, 19]: > 100 µM | TGI ([4]; read-out: pTGI): > 100 µM | GI50 [5]: 17.8 µM | CC50 [5, 19]: > 100 µM | TGI ([5]; read-out: pTGI (converted)): 89.1 µM | GI50 [6]: 16.6 µM | CC50 [6, 19]: > 100 µM | TGI ([6]; read-out: pTGI): > 100 µM | GI50 [7]: 11.2 µM | CC50 [7, 19]: > 100 µM | TGI ([7]; read-out: pTGI): > 100 µM | GI50 [8]: 20.9 µM | CC50 [8, 19]: > 100 µM | TGI ([8]; read-out: pTGI): > 100 µM | GI50 [9]: 19.5 µM | CC50 [9, 19]: > 100 µM | TGI ([9]; read-out: pTGI): > 100 µM | GI50 [10]: 25.1 µM | CC50 [10, 19]: > 100 µM | TGI ([10]; read-out: pTGI): > 100 µM | GI50 [11]: 10.7 µM | CC50 [11, 19]: > 100 µM | TGI ([11]; read-out: pTGI): > 100 µM | GI50 [12]: 0.282 µM | CC50 [12, 19]: > 100 µM | TGI ([12]; read-out: pTGI): > 100 µM | GI50 [13]: 0.417 µM | CC50 [13, 19]: > 100 µM | TGI ([13]; read-out: pTGI): > 100 µM | Activity [14]: 22.38% | Activity [15]: 43.9% | inhibition [16]: Active | Activity [17]: Active | Activity [18]: Active
